CAL PDZ FP-1: CAL PDZ peptide-binding inhibitors, primary screen, biochemical, fluorescence polarization, Cer-tagged CAL PDZ, HTS; actives 0.02% (n = 330,000); inhibition, % at 20 µM; purified CAL PDZ, TMR-peptide fluorescence polarization, 1 h; Golgi-associated PDZ and coiled-coil motif-containing protein (Homo sapiens), Q9HD26;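 active means highest replicate inhibition of at least 40%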
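Read-out basis: mP drop reported as inhibition | Assay system: Tagged CAL PDZ protein CerCALP, purified | Benchmarks: Unlabelled peptide for full inhibition, DMSO wells as neutral | Schedule: 1 h incubation at room temperature before polarization reading | Buffer or medium: Sodium phosphate/NaCl buffer pH 7.4 with TCEP, IgG, Thesit | Doses: Single point, 20 µM | Measured by: Fluorescence polarization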
CAL PDZ FP-2: untagged CAL PDZ binding inhibitors, primary screen, biochemical, fluorescence polarization, HTS | actives 0.92% (n = 300,000) | purified CAL PDZ, TMR-peptide fluorescence polarization, 1 h | Golgi-associated PDZ and coiled-coil motif-containing protein (Homo sapiens), Q9HD26 | inhibition, % at 24.9 µM;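 active means mean inhibition of at least 30% with at least half of replicates also reaching 30%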
ARNT TACC3 PPI: disruptors of ARNT/TACC3 protein interaction, primary screen, biochemical, AlphaScreen, single concentration. Transforming acidic coiled-coil-containing protein 3 (Homo sapiens), Q9Y6A5. AlphaScreen His-ARNT PAS-B/GST-TACC3 binding, luminescence; TACC3 fragment carries E629A point mutation. inhibition, % at 9.99 µM. actives 0.66% (n = 390,000). AID 623870, 2012;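 active means mean inhibition of replicates at least 50% and at least half of replicates each reaching 50%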
PGC1a acetyl inh: inhibitors of PGC1a acetylation signal, primary screen, cell-based, U2OS, AlphaScreen, inhibitor mode; actives 0.17% (n = 350,000); AlphaScreen anti-acetyl-lysine; with virally co-expressed GCN5 acetyltransferase; inhibition, % at 15.6 µM;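 active means every replicate shows inhibition of at least 40%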
miR122 inh: miR-122 Renilla sensor signal increase in Huh7, primary screen, miR-122 inhibitor project, cell-based, single point, plate reader | Huh7 miR-122 Renilla luciferase sensor, 48 h; neutral wells = 0, positive control = 100 | actives 0.3% (n = 340,000) | AID 602342, 2012 | activation (reporter increase), % at 12.5 µM;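 active means mean replicate activation score at least 90 and every replicate individually at or above 90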;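 further: higher luciferase means less miR-122 activity so hits act as miR-122 inhibitors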
F508del corr: F508del CFTR correction, initial screen, CFBE line, single point. CFBE cells, YFP halide quenching; stimulated with forskolin plus potentiator P3; % fluorescence drop versus neutral controls. activity (quench increase), % at 7.58 µM. actives 0.36% (n = 350,000);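 active means mean added fluorescence quench of at least 8% versus neutral control, with both replicates also reaching 8%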;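 further: cells transiently co-express mutant CFTR-F508del with the halide-sensitive YFP; corrector assay measuring rescue of mutant channel to the surface after 24 h compound exposure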
A number is an active result; n = inactive; x = not tested or not shown; ! = not confirmed by another sample; [ ] = dose if it differs, or a comment. Most compounds without a hit are left out; they make up all but 1.7% or so of the library.

SMILES	CAL PDZ FP-1	CAL PDZ FP-2	ARNT TACC3 PPI	PGC1a acetyl inh	miR122 inh	F508del corr
CCOC(=O)N1CCC(C(=O)Nc2ccc(OCC)cc2)CC1	n	x	n	n	n	9.8
COc1ccc(Cl)cc1N(C(C)=O)c1nc(C)cc(C)c1C#N	n	x	n	x	n	n
COc1ccc(OC)c(NC(=O)COC(=O)CNC(=O)c2ccc(OC)c(OC)c2)c1	n	n	n	n	n	x
COc1ccc(NC(=O)N(C)C[C@H]2OCCCC[C@H](C)Oc3ccc(NC(=O)Nc4ccccc4)cc3C(=O)N([C@H](C)CO)C[C@@H]2C)cc1	x	x	n	n	n	n
COc1ccc2c3c([nH]c2c1)[C@H](CO)N(C(=O)C1CCCCC1)CC31CCN(C(=O)NC(C)C)CC1	x	x	x	x	x	n
COc1ccccc1CNc1nc(=S)[nH]c2cc(OC)c(OC)cc12	n	n	53.5	x	x	n
Cc1noc(C)c1S(=O)(=O)N(C)C[C@@H]1OCCCC[C@@H](C)Oc2ccc(NC(=O)NC(C)C)cc2C(=O)N([C@H](C)CO)C[C@H]1C	x	x	n	n	n	n
CCOC(=O)c1c(C)[nH]c(C(=O)N/N=C/c2ccc(OC)c(OC)c2)c1C	n	n	n	n	n	9.8
Cc1ccc(-c2cc(-c3c(C)nn(C)c(=O)c3N)[nH]n2)cc1	n	41.5	n	n	n	n
COc1ccnc(CSC(N)=Nc2ccc(F)cc2)c1	n	n	82	n	n	x
C/C(=N\NC(=O)CNC(=O)c1ccc2c(c1)OCCO2)c1ccco1	n	n	n	x	x	n
COc1ccc(NC(=O)C(=O)NCC(c2ccco2)N2CCc3ccccc32)cc1 (stereo not given)	n	n	n	n	n	x
CO[C@@H]1CN(C)C(=O)c2ccc(NC(C)=O)cc2OC[C@@H](C)N(Cc2ccncc2)C[C@H]1C	x	x	x	n	n	n
CCCNC(=O)c1ccccc1NC(=O)C1=CSCCO1	n	78	n	n	n	n
CN(C)S(=O)(=O)c1ccc(C(=O)OCC(=O)NCc2ccccc2)cc1	n	n	n	n	n	n
C[C@H]1CN([C@@H](C)CO)S(=O)(=O)c2ccc(C3=CCCCC3)cc2O[C@H]1CN(C)C(=O)Cc1ccncc1	x	x	n	n	n	n
COc1ccc(S(=O)(=O)N2CCOCC2)cc1NC(=O)COC(=O)c1ccc([N+](=O)[O-])s1	n	n	30.1	n	n	x
COc1cc(C)c(Cl)cc1S(=O)(=O)NCc1ccco1	n	n	n	n	105	x
NC(=S)c1cc2ccc(O)cc2oc1=O	n	n	n	n	n	x
CSc1cccc(CN2CCCC(CNC(=O)c3ccco3)C2)c1 (stereo not given)	n	146	n	x	n	n
O=C1C(Nc2ccccc2)=C(N2CCCCC2)C(=O)c2ccccc21	n	n	n	n	n	x
Cc1cc(NS(=O)(=O)c2ccc(Nc3nc(-c4sc(N)nc4C)cs3)cc2)no1	n	n	62	n	n	x
COc1cc(NS(=O)(=O)c2ccc(-n3cccn3)cc2)cc(OC)c1	x	x	x	n	95.2	x
CNC[C@H]1Oc2c(NC(=O)c3cc(C)nn3C)cccc2C(=O)N([C@@H](C)CO)C[C@H]1C	x	x	n	n	n	n
COc1ccc(CNC(=O)C(c2ccc(C)o2)N(Cc2cccs2)C(=O)Cc2cccs2)cc1 (stereo not given)	n	x	n	n	158.3	x
SMILES	CAL PDZ FP-1	CAL PDZ FP-2	ARNT TACC3 PPI	PGC1a acetyl inh	miR122 inh	F508del corr
COc1ccc(S(=O)(=O)N2CCC[C@H]2C(=O)NCc2ccc(Cl)cc2)cc1	n	71	n	n	n	n
COC(=O)C1=C(C)NC(C)=C(C(=O)OC)C1C(=O)OC(C)C(=O)c1ccccc1 (stereo not given)	n	50.2!	n	n	n	n
c1ccc(CN2CCCC3(CCCN(Cc4nc(COc5ccccc5)no4)C3)C2)cc1 (stereo not given)	n	51.9	n	x	x	x
CN(C1=C(N2CCCCC2)C(=O)c2ccccc2C1=O)c1ccccc1	n	n	47	n	n	x
Cc1cccc(-c2ccc([C@@H]3[C@@H](CO)N4C(=O)CN(C(=O)c5cccnc5)C[C@H]34)cc2)c1	x	x	x	n	x	n
C[C@@H]1CCCCO[C@@H](CN(C)C(=O)CCCN(C)C)[C@@H](C)CN([C@H](C)CO)C(=O)c2cc(NC(=O)c3ccncc3)ccc2O1	x	x	n	n	n	n
CC/C(=N\NC(=O)c1ccc2c(c1)OCO2)C12CC3CC(CC(C3)C1)C2	n	n	x	n	181.1	x
COC1=C(Nc2ccccc2)C(=O)c2ccccc2C1=O	n	n	46	x	x	x
COC(=O)c1ccccc1NC(=O)CSc1nncn1C	n	55	n	x	n	n
CO[C@H]1CN(C)C(=O)c2cc(NC(=O)Nc3ccccc3F)ccc2OC[C@H](C)N(Cc2ccccc2C(=O)O)C[C@H]1C	x	x	n	n	x	n
N/N=C(/Cc1nc2ccccc2[nH]1)c1ccc([N+](=O)[O-])cc1	n	73	n	n	x	n
COc1ccc(S(=O)(=O)N(C)C[C@H]2Oc3cc(C4=CCCC4)ccc3S(=O)(=O)N([C@H](C)CO)C[C@H]2C)cc1	x	x	n	n	n	n
CCCN1C[C@@H](C)[C@H](OC)CN(C)C(=O)c2ccc(NC(=O)c3cccc(OC)c3)cc2OC[C@@H]1C	x	x	x	n	x	n
O=C(N=C1SC2CS(=O)(=O)CC2N1c1ccccc1)C1CC1 (stereo not given)	n	n	n	n	n	n
O=C(C[C@@H]1C[C@H]2c3cc(NC(=O)Nc4ccc(C(F)(F)F)cc4)ccc3O[C@H]2[C@H](CO)O1)NC1CCCCC1	x	x	n	n	n	n
COc1cnc(-c2ccccn2)nc1N(C)C	n	73	74	n	n	n

Screens deposited in PubChem by Broad Institute.
